Screens (PubChem)
PPC-1+TRAIL kill: compounds killing PPC-1 cancer cells with TRAIL present (potentiator screen, no TRAIL-free arm); PPC-1 cells + TRAIL, ATPLite viability luminescence; cell killing (% activity), % at 4 µM or 5 µM; 220,000 tested, 0.41% active;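 active = cell killing above 50% in the first pass at 4 µM, then a duplicate retest at 5 µM averaging 50% or more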;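 also: plate controls were cells with TRAIL plus DMSO for no effect and medium-only wells lacking cells for full effect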
C8 TRAIL sens: caspase-8 TRAIL sensitization. NB7+C8 cells + TRAIL, ATPlite viability luminescence. inhibition (viability loss, TRAIL sensitization), % at 10 µM. 360,000 tested, 1% active. AID 624354;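 active = compounds causing at least 50% loss of cell viability in the single-dose screen, relative to plate controls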
STAT1 inh: STAT1 signaling inhibition | 200,000 tested, 0.35% active | inhibition, % at 5.5 µM | NIH 3T3 STAT1-luciferase reporter, IFN-gamma, luminescence;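 active = inhibition above a set limit, the mean inhibition across all tested compounds plus 3 SD, cut at about 34% in these data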;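 also: 0% = IFN-gamma with DMSO and 100% = IFN-gamma with 300 µM nifuroxazide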
STAT3 act-1: STAT3 signaling activation | activation (% of control), % at 5.6 µM | U3A cells, IL-6 STAT3-luciferase reporter, luminescence; 100% = signal with IL-6 EC80 alone | 190,000 tested, 0.91% active;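 active = activation above the screen-wide mean of compound activation plus 3 SD, cut at about 130% in these data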;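 also: 0% = background luminescence of wells with medium and substrate only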
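Material: STAT3-luciferase reporter U3A cells. Controls: IL-6-treated wells, 100% activation. Read-out: % activation versus median of IL-6-stimulated wells. Probe or stimulus: IL-6 stimulus at 33 ng/mL final. Timing: compound 1 h, then IL-6 6 h at 37 °C. Signal: reporter luminescence signal.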
STAT3 blocker: reduces IL-6 driven STAT3 reporter signal; inhibition, % at 5.5 µM; AID 862; 190,000 tested, 0.89% active; U3A cells, IL-6 STAT3-luciferase reporter, luminescence; host cell line lacks STAT1;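 active = inhibition above the mean inhibition across all screened compounds plus 3 SD, cut at about 44% in these data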;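 also: 0% = DMSO only wells and 100% = 100 µM nifuroxazide control wells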
STAT3 act-2: STAT3 activation, confirmation assay; U3A STAT3-luciferase reporter, IL-6 potentiation, luminescence; U3A cells lack STAT1; 100 means same as IL-6 alone; 1,200 tested, 64% active; shares compounds with STAT3 act-1; potentiation (% of control), % at 5.7 µM;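 active = percent activation of the STAT3 luciferase reporter above a set limit taken from the earlier primary screen, cut at about 130% in these data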;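 also: 0% = background signal of medium plus substrate and 100% = median of IL-6 with DMSO wells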
NFkB act 2: counter-screen for STAT3 activators: NF-kappaB activation; shares compounds with STAT3 act-1; human cells, NF-kappaB reporter activation; activation (% of control), % at 5.7 µM; 1,200 tested, 11% active; AID 1309; in the data active = activation above about 120%;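 also: reporter induced by TNF-alpha stimulation; 100% = median of stimulated DMSO wells and 0% = no signal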
STAT1 act: counter-screen for STAT3 activators: STAT1 activation. shares compounds with STAT3 act-1. NIH 3T3 STAT1-luciferase reporter, IFN-gamma, luminescence. activation (% of control), % at 5.7 µM. 1,200 tested, 13% active. AID 1318;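 active = activation above the solvent-only control well mean plus 3 SD, set per screening run, cut at about 120% in these data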;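 also: 100% = IFN-gamma with DMSO median signal so 100% means no change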
Starred values were filed as active, the others as inactive. Only some compounds are listed: those with a hit (about 1.8% of all), similar ones and a draw of the others.

`O=C(NCCN1CCOCC1)c1ccncc1` gave PPC-1+TRAIL kill -15.5, C8 TRAIL sens -30.8, STAT1 inh -7.2, STAT3 act-1 107.1 and STAT3 blocker -4.0.
`CCOc1ccc(NC(=O)C(Cc2ccccc2)N2C(=O)c3cccc4cccc(c34)C2=O)cc1` (stereo not given) gave PPC-1+TRAIL kill -12.3, C8 TRAIL sens 11.5, STAT1 inh 0.4, STAT3 act-1 138.0*, STAT3 blocker -35.8, STAT3 act-2 118.5, NFkB act 2 96.3 and STAT1 act 97.4.
`CCOc1cc(CNC2CCCC2)c(Cl)cc1OCC(=O)Nc1ccccc1` gave PPC-1+TRAIL kill 5.9, C8 TRAIL sens 1.2, STAT1 inh -3.8, STAT3 act-1 104.2 and STAT3 blocker -0.2.
For COc1cc(NC(=O)c2cc(C3CC3)on2)c(OC)cc1Cl the results were PPC-1+TRAIL kill 22.5, C8 TRAIL sens 2.5, STAT1 inh 1.0, STAT3 act-1 159.3*, STAT3 blocker -59.8, STAT3 act-2 149.9*, NFkB act 2 103.2 and STAT1 act 98.0.
`CCOC(=O)c1ccccc1Nc1cn(C(C)=O)c2ccccc12` gave PPC-1+TRAIL kill -16.2, C8 TRAIL sens 10.6, STAT1 inh 11.0, STAT3 act-1 149.4*, STAT3 blocker -49.4, STAT3 act-2 156.0*, NFkB act 2 96.6 and STAT1 act 114.2.
For COc1ccc(C(=O)NC(CCSC)C(=O)NC2CC2)cc1 (stereo not given) the results were C8 TRAIL sens -2.0.
Screening COc1cc(NC(=O)c2cc(C(C)C)on2)c(OC)cc1Cl returned PPC-1+TRAIL kill 0.3, C8 TRAIL sens 10.1, STAT1 inh 0.4, STAT3 act-1 167.9*, STAT3 blocker -68.9, STAT3 act-2 151.9*, NFkB act 2 97.0 and STAT1 act 104.1.
`CC1Oc2ccccc2OC1C(=O)Nc1ccccn1` (stereo not given) gave PPC-1+TRAIL kill 19.3, C8 TRAIL sens 10.3, STAT1 inh 7.0, STAT3 act-1 155.5*, STAT3 blocker -63.7, STAT3 act-2 144.1*, NFkB act 2 103.3 and STAT1 act 89.7.
`CCCc1cc(=O)oc2c3c(cc(OCC(=O)NCCN4CCOCC4)c12)OC(C)(C)CC3` gave C8 TRAIL sens 19.5.
For CCn1c(C(=O)Nc2ccsc2C(=O)OC)cc2sc(Cl)cc21 the results were PPC-1+TRAIL kill -3.5, C8 TRAIL sens 8.9, STAT1 inh 3.0, STAT3 act-1 165.4*, STAT3 blocker -75.1, STAT3 act-2 137.9*, NFkB act 2 106.0 and STAT1 act 92.9.
For Cc1ccccc1N=C(NO)c1cccnc1 the results were C8 TRAIL sens -18.8.
For CC(C)Oc1ccc(S(=O)(=O)N2CCOCC2)cc1NC(=O)c1cccc(S(=O)(=O)N2CCCC2)c1 the results were C8 TRAIL sens -0.8.
`COc1cc(S(=O)(=O)NCc2ccccc2)ccc1Br` gave PPC-1+TRAIL kill 8.6, C8 TRAIL sens -7.8, STAT1 inh -1.8, STAT3 act-1 105.9 and STAT3 blocker -4.3.
`COc1cccc(N2CCN(C(=O)c3ccc(-c4ccccc4)cc3)CC2)c1` gave C8 TRAIL sens -8.9.
Cc1cc(-c2nn3c(-c4ccccc4)nnc3s2)c2ccccc2n1 was read as PPC-1+TRAIL kill -1.7, C8 TRAIL sens -2.9, STAT1 inh 31.4, STAT3 act-1 156.2*, STAT3 blocker -65.8, STAT3 act-2 139.1*, NFkB act 2 98.6 and STAT1 act 81.3.
O=C(c1ccccc1)N1CCCC(c2nc3c(nnn3Cc3ccccc3)c(=O)[nH]2)C1 (stereo not given) was read as PPC-1+TRAIL kill 16.8, C8 TRAIL sens -2.5, STAT1 inh -3.4, STAT3 act-1 148.0*, STAT3 blocker -51.5, STAT3 act-2 97.1, NFkB act 2 106.4 and STAT1 act 105.7.
`CC(=O)n1cc(Nc2ccc([N+](=O)[O-])cc2)c2ccccc21` gave PPC-1+TRAIL kill 20.3, C8 TRAIL sens 1.7, STAT1 inh 0.2, STAT3 act-1 141.0*, STAT3 blocker -50.8, STAT3 act-2 137.0*, NFkB act 2 95.5 and STAT1 act 100.0.
Screening CC(C)CC(=O)c1c(O)c(C=O)c(O)c2c1O[C@@]1(C)[C@@H](C2)C[C@H]2C[C@@H]1C2(C)C returned C8 TRAIL sens 20.4.
COc1ccccc1C1c2ccc3ccccc3c2Oc2ncn(CCN(C)C)c(=N)c21 (stereo not given) was read as C8 TRAIL sens 45.0.
`Cc1cccc(C2c3[nH]c4ccccc4c3CCN2C(=O)c2cc(CC(C)C)nc(C)n2)n1` (stereo not given) gave PPC-1+TRAIL kill 15.0, C8 TRAIL sens -3.6, STAT1 inh 7.0, STAT3 act-1 152.5*, STAT3 blocker -42.4, STAT3 act-2 150.5*, NFkB act 2 108.7 and STAT1 act 101.5.
For COc1ccc(NC(=O)c2sc(SC)nc2N)cc1 the results were PPC-1+TRAIL kill 4.5, C8 TRAIL sens 16.4, STAT1 inh -24.8, STAT3 act-1 136.2*, STAT3 blocker -34.9, STAT3 act-2 162.2*, NFkB act 2 126.8* and STAT1 act 150.1*.
Screening CCCS(=O)(=O)NC(=O)C1(C)CCCN(C(=O)c2sccc2C)C1 (stereo not given) returned C8 TRAIL sens -16.9.
Screening COC(=O)c1sccc1NC(=O)c1ccc(Br)s1 returned PPC-1+TRAIL kill 13.3, C8 TRAIL sens 11.7, STAT1 inh 10.5, STAT3 act-1 150.0*, STAT3 blocker -50.4, STAT3 act-2 146.3*, NFkB act 2 104.3 and STAT1 act 103.8.
N#Cc1c(C(F)(F)F)cc(-c2ccccc2)nc1SCCN1CCOCC1 was read as PPC-1+TRAIL kill -6.6, C8 TRAIL sens 8.0, STAT1 inh 10.8, STAT3 act-1 151.6*, STAT3 blocker -56.3, STAT3 act-2 145.6*, NFkB act 2 104.9 and STAT1 act 95.8.
`O=c1c2ccccc2nc(SCc2nc3ccccc3s2)n1CCCO` gave PPC-1+TRAIL kill 17.3, C8 TRAIL sens 7.7, STAT1 inh -29.5, STAT3 act-1 137.1*, STAT3 blocker -34.8, STAT3 act-2 151.4*, NFkB act 2 120.8* and STAT1 act 151.2*.
`CC1CC(C)CN(S(=O)(=O)N2CCCC(C(=O)NCCc3ccccc3)C2)C1` (stereo not given) gave C8 TRAIL sens -16.4.
